Measurements published in ChEMBL document CHEMBL1926550, “Synthesis and antibacterial activity of naphthyridone derivatives containing mono/difluoro-methyloxime pyrrolidine scaffolds” (2012).
Converted amounts (≈) assume the structure as drawn.

What was measured:
Type in all cases: functional
Enterococcus faecalis [1] = test: Antibacterial activity against Enterococcus faecalis 09-2 after 18 hrs by two fold serial dilution method; conditions: 09-2, 18 h
In short: (§1)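 Agar two-fold serial dilution in melted Mueller-Hinton agar, final concentrations 128 down to 0.008 μg/mL. Plates inoculated with 10⁴ cfu and incubated at 35 °C for 18 h. MIC taken as the lowest concentration giving no visible growth on the plate.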

Staphylococcus aureus [2] = test: Antibacterial activity against methicillin-resistant Staphylococcus aureus 10-3 after 18 hrs by two fold serial dilution method; conditions: 10-3, 18 h
In short: (§2)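 Agar two-fold serial dilution in melted Mueller-Hinton agar, 128 to 0.008 μg/mL. Plates inoculated with 10⁴ cfu, incubated 35 °C for 18 h. MIC taken as lowest concentration giving no visible growth on the plate.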

Enterococcus faecium [3] = test: Antibacterial activity against Enterococcus faecium 09-5 after 18 hrs by two fold serial dilution method; conditions: 09-5, 18 h; in short: as §1
Escherichia coli [4] = test: Antibacterial activity against Escherichia coli 10-3 after 18 hrs by two fold serial dilution method; conditions: 10-3, 18 h; in short: as §1
Klebsiella pneumoniae [5] = test: Antibacterial activity against Klebsiella pneumoniae 10-1 after 18 hrs by two fold serial dilution method; conditions: 10-1, 18 h; in short: as §1
Enterococcus faecalis [6] = test: Antibacterial activity against Enterococcus faecalis 09-1 after 18 hrs by two fold serial dilution method; conditions: 09-1, 18 h; in short: as §1
Streptococcus pneumoniae = test: Antibacterial activity against Streptococcus pneumoniae 10-1 after 18 hrs by two fold serial dilution method; conditions: 10-1, 18 h; in short: as §1
Staphylococcus aureus [7] = test: Antibacterial activity against methicillin-sensitive Staphylococcus aureus 10-6 after 18 hrs by two fold serial dilution method; conditions: 10-6, 18 h; in short: as §1
Pseudomonas aeruginosa [8] = test: Antibacterial activity against Pseudomonas aeruginosa 10-2 after 18 hrs by two fold serial dilution method; conditions: 10-2, 18 h; in short: as §1
[9] = tested on: Staphylococcus epidermidis; test: Antibacterial activity against methicillin-resistant Staphylococcus epidermidis 10-2 after 18 hrs by two fold serial dilution method; conditions: 10-2, 18 h; in short: as §2
Enterococcus faecium [10] = test: Antibacterial activity against Enterococcus faecium 09-6 after 18 hrs by two fold serial dilution method; conditions: 09-6, 18 h; in short: as §1
Staphylococcus aureus [11] = test: Antibacterial activity against methicillin-sensitive Staphylococcus aureus 10-2 after 18 hrs by two fold serial dilution method; conditions: 10-2, 18 h; in short: as §1
Enterococcus faecium [12] = test: Antibacterial activity against Enterococcus faecium 09-3 after 18 hrs by two fold serial dilution method; conditions: 09-3, 18 h; in short: as §1
Staphylococcus aureus [13] = test: Antibacterial activity against methicillin-sensitive Staphylococcus aureus 10-4 after 18 hrs by two fold serial dilution method; conditions: 10-4, 18 h; in short: as §1
Staphylococcus aureus [14] = test: Antibacterial activity against methicillin-resistant Staphylococcus aureus 10-4 after 18 hrs by two fold serial dilution method; conditions: 10-4, 18 h; in short: as §2
Escherichia coli [15] = test: Antibacterial activity against Escherichia coli ATCC 25922 after 18 hrs by two fold serial dilution method; conditions: ATCC 25922, 18 h; in short: as §1
Pseudomonas aeruginosa [16] = test: Antibacterial activity against Pseudomonas aeruginosa 10-3 after 18 hrs by two fold serial dilution method; conditions: 10-3, 18 h; in short: as §1
Staphylococcus aureus [17] = test: Antibacterial activity against methicillin-sensitive Staphylococcus aureus 10-5 after 18 hrs by two fold serial dilution method; conditions: 10-5, 18 h; in short: as §1
Klebsiella pneumoniae [18] = test: Antibacterial activity against Klebsiella pneumoniae 09-2 after 18 hrs by two fold serial dilution method; conditions: 09-2, 18 h; in short: as §1
Staphylococcus aureus [19] = test: Antibacterial activity against Staphylococcus aureus ATCC 25923 after 18 hrs by two fold serial dilution method; conditions: ATCC 25923, 18 h; in short: as §1
[20] = tested on: Staphylococcus epidermidis; test: Antibacterial activity against methicillin-resistant Staphylococcus epidermidis 10-1 after 18 hrs by two fold serial dilution method; conditions: 10-1, 18 h; in short: as §2
Staphylococcus aureus [21] = test: Antibacterial activity against methicillin-resistant Staphylococcus aureus 10-2 after 18 hrs by two fold serial dilution method; conditions: 10-2, 18 h; in short: as §2
Pseudomonas aeruginosa [22] = test: Antibacterial activity against Pseudomonas aeruginosa 10-1 after 18 hrs by two fold serial dilution method; conditions: 10-1, 18 h; in short: as §1
Pseudomonas aeruginosa [23] = test: Antibacterial activity against Pseudomonas aeruginosa ATCC 27853 after 18 hrs by two fold serial dilution method; conditions: ATCC 27853, 18 h; in short: as §1
Enterococcus faecium [24] = test: Antibacterial activity against Enterococcus faecium 09-2 after 18 hrs by two fold serial dilution method; conditions: 09-2, 18 h; in short: as §1
Klebsiella pneumoniae [25] = test: Antibacterial activity against Klebsiella pneumoniae 10-3 after 18 hrs by two fold serial dilution method; conditions: 10-3, 18 h; in short: as §1
Staphylococcus aureus [26] = test: Antibacterial activity against methicillin-resistant Staphylococcus aureus 10-1 after 18 hrs by two fold serial dilution method; conditions: 10-1, 18 h; in short: as §2
Escherichia coli [27] = test: Antibacterial activity against Escherichia coli 09-2 after 18 hrs by two fold serial dilution method; conditions: 09-2, 18 h; in short: as §1
[28] = tested on: Staphylococcus epidermidis; test: Antibacterial activity against methicillin-sensitive Staphylococcus epidermidis 10-2 after 18 hrs by two fold serial dilution method; conditions: 10-2, 18 h; in short: as §1
Enterococcus faecium [29] = test: Antibacterial activity against Enterococcus faecium 09-4 after 18 hrs by two fold serial dilution method; conditions: 09-4, 18 h; in short: as §1
[30] = tested on: Staphylococcus epidermidis; test: Antibacterial activity against methicillin-sensitive Staphylococcus epidermidis 10-1 after 18 hrs by two fold serial dilution method; conditions: 10-1, 18 h; in short: as §1
Escherichia coli [31] = test: Antibacterial activity against Escherichia coli 10-2 after 18 hrs by two fold serial dilution method; conditions: 10-2, 18 h; in short: as §1
Staphylococcus aureus [32] = test: Antibacterial activity against methicillin-sensitive Staphylococcus aureus 10-1 after 18 hrs by two fold serial dilution method; conditions: 10-1, 18 h; in short: as §1
Staphylococcus aureus [33] = test: Antibacterial activity against methicillin-sensitive Staphylococcus aureus 10-3 after 18 hrs by two fold serial dilution method; conditions: 10-3, 18 h; in short: as §1
Enterococcus faecium [34] = test: Antibacterial activity against Enterococcus faecium 09-1 after 18 hrs by two fold serial dilution method; conditions: 09-1, 18 h; in short: as §1
Escherichia coli [35] = test: Antibacterial activity against Escherichia coli 09-1 after 18 hrs by two fold serial dilution method; conditions: 09-1, 18 h; in short: as §1
Escherichia coli [36] = test: Antibacterial activity against Escherichia coli 10-1 after 18 hrs by two fold serial dilution method; conditions: 10-1, 18 h; in short: as §1
Escherichia coli [37] = test: Antibacterial activity against Escherichia coli 09-3 after 18 hrs by two fold serial dilution method; conditions: 09-3, 18 h; in short: as §1

Compound | MIC (Enterococcus faecalis [1]) | MIC (Staphylococcus aureus [2]) | MIC (Enterococcus faecium [3]) | MIC (Escherichia coli [4]) | MIC (Klebsiella pneumoniae [5]) | MIC (Enterococcus faecalis [6]) | MIC (Streptococcus pneumoniae) | MIC (Staphylococcus aureus [7]) | MIC (Pseudomonas aeruginosa [8]) | MIC [9] | MIC (Enterococcus faecium [10]) | MIC (Staphylococcus aureus [11]) | MIC (Enterococcus faecium [12]) | MIC (Staphylococcus aureus [13]) | MIC (Staphylococcus aureus [14]) | MIC (Escherichia coli [15]) | MIC (Pseudomonas aeruginosa [16]) | MIC (Staphylococcus aureus [17]) | MIC (Klebsiella pneumoniae [18]) | MIC (Staphylococcus aureus [19]) | also measured
COc1c(N2C[C@@H]3CCCN[C@@H]3C2)c(F)cc2c(=O)c(C(=O)O)cn(C3CC3)c12 [MOXIFLOXACIN] | 16 µg/mL (≈ 39.9 µM) | 8 µg/mL (≈ 19.9 µM) | 16 µg/mL (≈ 39.9 µM) | 4 µg/mL (≈ 9.96 µM) | 0.03 µg/mL (≈ 0.0747 µM) | 8 µg/mL (≈ 19.9 µM) | 0.008 µg/mL (≈ 0.0199 µM) | 0.008 µg/mL (≈ 0.0199 µM) | 16 µg/mL (≈ 39.9 µM) | 1 µg/mL (≈ 2.49 µM) | 0.125 µg/mL (≈ 0.311 µM) | 4 µg/mL (≈ 9.96 µM) | 2 µg/mL (≈ 4.98 µM) | 0.008 µg/mL (≈ 0.0199 µM) | 8 µg/mL (≈ 19.9 µM) | 0.008 µg/mL (≈ 0.0199 µM) | 4 µg/mL (≈ 9.96 µM) | 0.03 µg/mL (≈ 0.0747 µM) | 16 µg/mL (≈ 39.9 µM) | 0.008 µg/mL (≈ 0.0199 µM) | MIC [20]: 0.5 µg/mL (≈ 1.25 µM); MIC (Staphylococcus aureus [21]): 8 µg/mL (≈ 19.9 µM); MIC (Pseudomonas aeruginosa [22]): 0.5 µg/mL (≈ 1.25 µM); MIC (Pseudomonas aeruginosa [23]): 1 µg/mL (≈ 2.49 µM); MIC (Enterococcus faecium [24]): 16 µg/mL (≈ 39.9 µM); MIC (Klebsiella pneumoniae [25]): 0.5 µg/mL (≈ 1.25 µM); MIC (Staphylococcus aureus [26]): 8 µg/mL (≈ 19.9 µM); MIC (Escherichia coli [27]): 32 µg/mL (≈ 79.7 µM); MIC [28]: 16 µg/mL (≈ 39.9 µM); MIC (Enterococcus faecium [29]): 0.008 µg/mL (≈ 0.0199 µM); MIC [30]: 2 µg/mL (≈ 4.98 µM); MIC (Escherichia coli [31]): 0.5 µg/mL (≈ 1.25 µM); MIC (Staphylococcus aureus [32]): 0.008 µg/mL (≈ 0.0199 µM); MIC (Staphylococcus aureus [33]): 0.008 µg/mL (≈ 0.0199 µM); MIC (Enterococcus faecium [34]): 16 µg/mL (≈ 39.9 µM)
NCC1CN(c2nc3c(cc2F)c(=O)c(C(=O)O)cn3-c2ccc(F)cc2F)C/C1=N\OC(F)F (racemic) | 16 µg/mL (≈ 32.2 µM) | 16 µg/mL (≈ 32.2 µM) | 32 µg/mL (≈ 64.3 µM) | 8 µg/mL (≈ 16.1 µM) | 0.25 µg/mL (≈ 0.503 µM) | 8 µg/mL (≈ 16.1 µM) | 0.06 µg/mL (≈ 0.121 µM) | 0.015 µg/mL (≈ 0.0302 µM) | 128 µg/mL (≈ 257 µM) | 1 µg/mL (≈ 2.01 µM) | 0.125 µg/mL (≈ 0.251 µM) | 1 µg/mL (≈ 2.01 µM) | 16 µg/mL (≈ 32.2 µM) | 0.008 µg/mL (≈ 0.0161 µM) | 16 µg/mL (≈ 32.2 µM) | 0.008 µg/mL (≈ 0.0161 µM) | 8 µg/mL (≈ 16.1 µM) | 0.015 µg/mL (≈ 0.0302 µM) | 64 µg/mL (≈ 129 µM) | 0.008 µg/mL (≈ 0.0161 µM) | MIC (Escherichia coli [35]): 32 µg/mL (≈ 64.3 µM); MIC [20]: 2 µg/mL (≈ 4.02 µM); MIC (Staphylococcus aureus [21]): 4 µg/mL (≈ 8.04 µM); MIC (Pseudomonas aeruginosa [22]): 1 µg/mL (≈ 2.01 µM); MIC (Escherichia coli [36]): > 128 µg/mL; MIC (Pseudomonas aeruginosa [23]): 4 µg/mL (≈ 8.04 µM); MIC (Enterococcus faecium [24]): 32 µg/mL (≈ 64.3 µM); MIC (Klebsiella pneumoniae [25]): 2 µg/mL (≈ 4.02 µM); MIC (Staphylococcus aureus [26]): 16 µg/mL (≈ 32.2 µM); MIC (Escherichia coli [27]): > 128 µg/mL; MIC [28]: 64 µg/mL (≈ 129 µM); MIC (Enterococcus faecium [29]): 0.125 µg/mL (≈ 0.251 µM); MIC [30]: 32 µg/mL (≈ 64.3 µM); MIC (Escherichia coli [31]): 4 µg/mL (≈ 8.04 µM); MIC (Staphylococcus aureus [32]): 0.03 µg/mL (≈ 0.0603 µM); MIC (Staphylococcus aureus [33]): 0.015 µg/mL (≈ 0.0302 µM); MIC (Enterococcus faecium [34]): 32 µg/mL (≈ 64.3 µM); MIC (Escherichia coli [37]): 64 µg/mL (≈ 129 µM)
